Data set [1] relates to cisplatin-resistant KB CP20 cells. Briefly: Cytotoxicity, CellTiter-Glo, monolayer. It is filed as cell-based, human. Particulars: for IC50: read-out: IC50 KB CP20, 72 h; for resistance of CP20 cells: relative to parent KB-3-1 cells, monolayer (Table 1 data). In outline:
(§1)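 Monolayers in DMEM (4.5 g/L glucose, L-glutamine, penicillin/streptomycin, 10% FBS) at 37 °C, 5% CO2. […] Cells at 1000/well grown 24 h, then given test compound (from DMF, DMSO or 3 mM saline stock) as 1:3 serial dilutions in DMEM, DMF at most 0.25% final. After 72 h, CellTiter-Glo luminescence read, in triplicate.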
A general note: ATP-based viability assays read luminescence as a measure of living cells.

The subject of data set [2] is KB-3-1 human cervical carcinoma cell line. Briefly: Cytotoxicity, CellTiter-Glo, monolayer. Format: cell-based. In short, it runs like this: as §1
Data set [3] has as its system CP20 cells relative to KB-3-1 cells. Kind of data set: Cellular accumulation by flow cytometry. Conditions: 25 μM, 45 min, normalized to KB-3-1. It is filed as cell-based, human. In short, it runs like this:
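Cells trypsinised (200,000 per tube), washed twice and resuspended in IMDM with 5% FBS containing fluorescent test compound (final 25 μM), then held 45 min at 37 °C. Cells rewashed, resuspended in PBS and kept on ice. FL-1 fluorescence read by flow cytometry (488 nm laser, 10,000 events per sample), normalised to parental KB-3-1 cells.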

A short description of another data set: Distribution coefficient. Conditions: [octanol]:[phosphate-buffered saline, pH 7.2], fluorescence, mean ± SD.
Data set [4] deals with cisplatin-resistant KB CP.5 cells. Kind of data set: Cytotoxicity, CellTiter-Glo, monolayer. Format: cell-based, human. In short, it runs like this:
as §1

The conditions of data set [5]: pH 7.2.
The subject of data set [6] is phosphorylation of histone H2A.X in KB-3-1 cells. Briefly: H2AX immunohistochemical staining. Conditions: 24 h treatment. Format: cell-based, human. In outline:
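KB-3-1 cells (5 × 10^4 per chamber) grown 24 h, then exposed to Pt complexes (5–100 μM) for 24 h. Cells PBS-washed, fixed in 4% paraformaldehyde and blocked 1 h in PBS/5% normal horse serum/0.3% Triton X-100. Stained overnight at 4 °C with Alexa Fluor 647-conjugated anti-phospho-H2A.X (Ser139) rabbit mAb, counterstained with DAPI (2 μg/mL, 1 h), then imaged for γH2A.X foci by confocal microscopy.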

The subject of data set [7] is cisplatin-resistant cell lines. Particulars: cited from earlier work.
Data set [8] has as its system KB-3-1 cells grown in Matrigel. Briefly: Cytotoxicity in three dimensional Matrigel culture, CellTiter-Glo. Format: cell-based, human. Conditions: KB-3-1, Matrigel. In short, it runs like this:
(§2)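 Wells coated with 5 mg/mL Matrigel and gelled 30 min at 37 °C. Cells (1000/well) seeded over it in 2.5 mg/mL Matrigel and grown 1 day (single cells) or 4 days (spheroids). Test compound added as 1:3 serial dilutions in DMEM. Viability by CellTiter-Glo with 60 min lysis, run in triplicate.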

The test system of data set [9] is CP.5 cells grown in Matrigel. Described as above. Conditions: for IC50: CP.5, Matrigel. Format: cell-based, human. In short, it runs like this:
as §2

Setting [10] is: read-out: IC50 KB 3-1, solvent DMF, 72 h.
Setting [11] is: read-out: IC50 KB CP.5, solvent DMF, 72 h.
[12] abbreviates: relative to parent KB-3-1 cells, monolayer (Table 1 data).
The mark [13] stands for this setting: read-out: IC50 3D 1 Day, grown 1 day (single-cell suspension).
Setting [14] is: read-out: IC50 3D 4 Day, grown 4 days (spheroids).
[15] abbreviates: read-out: IC50 2D, KB-3-1, 2D culture (Table 2).
The mark [16] stands for this setting: read-out: IC50 KB 3-1, solvent Saline, 72 h.
Setting [17] is: read-out: IC50 2D, CP.5, 2D culture (Table 2).
[18] abbreviates: read-out: IC50 KB CP.5, solvent Saline, 72 h.

Where two headings read alike, the source gives them in different places.

The term IC50 denotes the midpoint of a concentration-inhibition curve. By LogD is commonly meant the decadic logarithm of the distribution of all forms, ionised or not, between an organic phase and buffer at a given pH. The low end stands for lower lipophilicity, the high end for higher lipophilicity.

For the molecule `CC1=CC(C)=[N+]2C1=Cc1ccc(CCC(=O)NCCNC(=O)OC(C)(C)C)n1[B-]2(F)F` [BODIPY-Boc, tert-Butyl (2-(3-(5,5-Difluoro-7,9-dimethyl-5H-4λ^4,5λ^4-dipyrrolo[1,2-c:2′,1′-f][1,3,2]diazaborinin-3-yl)propanamido)ethyl)carbamate], the IC50 worked out at 53.6 ± 2.9 µM in data set [1] (solvent DMF), 86.7 ± 0.8 µM in data set [2] (setting [10]) and 86.9 ± 4.4 µM in [4] (setting [11]). Further, the “reduction of accumulation in CP20 cells versus parent KB-3-1 cells” value in [3] is recorded as “unaffected”. In addition, in the data set “Distribution coefficient”, the LogD is 2.15 ± 0.023.

Take `CC1=CC(C)=[N+]2C1=Cc1ccc(CCC(=O)NCCNC(=O)C3C[NH][Pt]([Cl])([Cl])[NH]3)n1[B-]2(F)F` (stereo not drawn) [BODIPY-prop-Pt, [(2,3-Diamino-N-(2-(3-(5,5-difluoro-7,9-dimethyl-5H-4λ^4,5λ^4-dipyrrolo[1,2-c:2′,1′-f][1,3,2]diazaborinin-3-yl)propanamido)ethyl)propanamide)dichloroplatinum (II)]]: the results for the concentration for half-maximal inhibition (IC50) in data set [1] (solvent DMF), in [2] (setting [10]) and in data set [4] (setting [11]) were 192 ± 50.3 µM, 21.5 ± 5.8 µM and 44.6 ± 2.7 µM, respectively. Besides, the “resistance of CP20 cells” value in [1] was 10 fold. Besides, in data set [5], the LogD is recorded as 0.66 ± 0.011. Moreover, in data set [6] (50 μM), the γH2A.X foci entry is on record as “did so at 50 μM”. Moreover, the “resistance of CP.5 cells” value in data set [4] (setting [12]) worked out at 2 fold.

Regarding “[Pt(O,O′-cdbca)(NH3)2] [[^14C]carboplatin]”, the “reduction in accumulation in cisplatin-resistant cells” value in [7] was 50–75%.

As to `N.N.[Cl][Pt][Cl]` [Cisplatin, cis-[PtCl2(NH3)2]], the IC50 in data set [8] (setting [13]) was 4.5 ± 0.7 µM; in [8] (setting [14]), 9.4 ± 0.7 µM; in data set [9] (setting [13]), 22.9 ± 4.6 µM; in data set [9] (setting [14]), 32.1 ± 6.9 µM; in [1] (solvent DMF) it was 125 ± 31.5 µM; in data set [1] (solvent Saline), more than 100 µM. The IC50 in data set [2] (setting [15]) came out at 2.5 ± 0.1 µM; in data set [2] (setting [10]), 1.8 ± 0.1 µM; in [2] (setting [16]), 2.5 ± 0.2 µM; in [4] (setting [17]), 21 ± 2.8 µM; in data set [4] (setting [11]) it was 23.9 ± 5.3 µM; in [4] (setting [18]) it was 25.1 ± 3.4 µM. Besides, the “resistance of CP.5 spheroids” value in [9] (3D 4 day, relative to KB-3-1) is given as 3.4 fold. In addition, the “resistance of CP20 cells” value in data set [1] was 60 fold. In [6] (5 μM), the “γH2A.X foci / DNA damage response” value is listed as “strong DNA damage response”. Also, the “reduction in accumulation in cisplatin-resistant cells” value in data set [7] was 50–75%. The “resistance of CP.5 cells” value in [4] (2D (Table 2 data), relative to KB-3-1) is recorded as 8.4 fold; in data set [4] (setting [12]), 10 fold.

For the molecule `NCCN.[Cl][Pt][Cl]` [[PtCl2(en)]], the IC50 in data set [8] (setting [13]) is 21.4 ± 1 µM; in data set [8] (setting [14]), 150 µM; in [9] (setting [13]), 298 ± 21.8 µM; in data set [9] (setting [14]), more than 500 µM; in data set [1] (solvent DMF), more than 500 µM; in [1] (solvent Saline) it was more than 100 µM. In addition, the IC50 was 4.1 ± 0.2 µM in [2] (setting [15]); 1 ± 0.6 µM in data set [2] (setting [10]); 2.7 ± 1.9 µM in data set [2] (setting [16]); 107 ± 10.9 µM in [4] (setting [17]); 150 ± 11.8 µM in [4] (setting [11]); 94.9 ± 8.3 µM in data set [4] (setting [18]). Moreover, the “γH2A.X foci / DNA damage response” value in [6] (25 μM) is “strong DNA damage response”. Also, in data set [4] (setting [12]), the “resistance of CP.5 cells” value is reported as 40 fold.

Source of the values: article PMC5035150 (Journal of biological inorganic chemistry : JBIC : a …, 2015).
